Test results: ChEMBL document CHEMBL1137474, “Synthesis, DNA binding, and cytotoxicity studies of pyrrolo[2,1-c][1,4]benzodiazepine-anthraquinone conjugates” (Bioorg Med Chem, 2007)

Experiments:
[1] = test system: A2780; test: Cytotoxicity against human A2780 cells by sulforhodamine B assay; type: functional, cell-based
Method in brief: (§1)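 Cells in RPMI 1640 with 10% FBS and 2 mM L-glutamine, seeded at densities suited to doubling time, preincubated 24 h at 37 °C, 5% CO2. Drug added for a further 48 h. Fixed with cold TCA (final 10%) for 60 min at 4 °C, then SRB-stained. Bound dye eluted with 10 mM Tris base and read at 540 nm (690 nm reference). Growth taken relative to control wells. IC50 read from dose-response graphs. Triplicate wells, three repeat experiments.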

[2] = test system: PC-3; test: Cytotoxicity against human PC3 cells by sulforhodamine B assay; type: functional, cell-based; method in brief: as §1
[3] = test system: COLO 205; test: Cytotoxicity against human Colo205 cells by sulforhodamine B assay; type: functional, cell-based; method in brief: as §1
[4] = test system: ZR-75-1; test: Cytotoxicity against human ZR-75-1 cells by sulforhodamine B assay; type: functional, cell-based; method in brief: as §1
[5] = test system: HOP-62; test: Cytotoxicity against human Hop62 cells by sulforhodamine B assay; type: functional, cell-based; method in brief: as §1
[6] = test system: SiHa; test: Cytotoxicity against human SiHa cells by sulforhodamine B assay; type: functional, cell-based; method in brief: as §1
[7] = test system: DNA; test: Binding affinity for calf thymus DNA at 20 uM after 18 hrs by thermal denaturation assay; type: nucleic-acid assay; conditions: Bos taurus
[8] = test system: MCF7; test: Cytotoxicity against human MCF7 cells by sulforhodamine B assay; type: functional, cell-based; method in brief: as §1

SMILES | IC50 [1] | IC50 [2] | IC50 [3] | IC50 [4] | IC50 [5] | IC50 [6] | ΔTm [7] | IC50 [8]
COc1cc2c(cc1OCCCCC(=O)Nc1cccc3c1C(=O)c1ccccc1C3=O)N=C[C@@H]1CCCN1C2=O | 500 nM | 800 nM | < 1000 nM | 500 nM | 1000 nM | 1200 nM | 5.2 °C | 600 nM
COc1cc2c(cc1OCCCCCOc1ccc(OCCCCCOc3cc4c(cc3OC)C(=O)N3CCC[C@H]3C=N4)c3c1C(=O)c1ccccc1C3=O)N=C[C@@H]1CCCN1C2=O | 500 nM | 1000 nM | < 1000 nM | 1500 nM | 1400 nM | 800 nM | 6 °C | 1200 nM
COc1cc2c(cc1OCCCCOc1ccc(OCCCCOc3cc4c(cc3OC)C(=O)N3CCC[C@H]3C=N4)c3c1C(=O)c1ccccc1C3=O)N=C[C@@H]1CCCN1C2=O | 10000 nM | 7000 nM | 10000 nM |  |  | 9000 nM | 1.6 °C | 9000 nM
COc1cccc2c1C(=O)c1c(O)c3c(c(O)c1C2=O)C[C@@](O)(C(=O)CO)C[C@@H]3O[C@H]1C[C@H](N)[C@H](O)[C@H](C)O1 [DOXORUBICIN] | 500 nM | 500 nM | 2000 nM | 600 nM | 1000 nM | 1500 nM |  | 500 nM
COc1cc2c(cc1OCCCC(=O)Nc1cccc3c1C(=O)c1ccccc1C3=O)N=C[C@@H]1CCCN1C2=O | 500 nM | 800 nM | 1800 nM | 500 nM | 800 nM | 1800 nM | 9.1 °C | 1400 nM
COc1cc2c(cc1OCCCOc1ccc(OCCCOc3cc4c(cc3OC)C(=O)N3CCC[C@H]3C=N4)c3c1C(=O)c1ccccc1C3=O)N=C[C@@H]1CCCN1C2=O | 600 nM | 600 nM | < 1000 nM | 500 nM | < 1000 nM | 800 nM | 17.9 °C | 600 nM
